Data published in ChEMBL document CHEMBL3085745, “Plakinamine M, a steroidal alkaloid from the marine sponge Corticium sp” (2013).
≈ marks a conversion by molar mass, not a printed value. Calls of active or inactive are those of the source. No cut-off for these calls is given here.

Assays:
Escherichia coli = experiment: Antibacterial activity against Escherichia coli at 50 ug/mL; format: functional, organism-based
Bacillus subtilis = experiment: Antibacterial activity against Bacillus subtilis at 50 ug/mL; format: functional, organism-based
Candida albicans = experiment: Antifungal activity against Candida albicans at 50 ug/mL; format: functional, organism-based
Staphylococcus aureus = experiment: Antibacterial activity against Staphylococcus aureus at 50 ug/mL; format: functional, organism-based
[1] = test system: Mycobacterium tuberculosis; experiment: Antimycobacterial activity against Mycobacterium tuberculosis H37Ra ATCC 25177 after 4 days by MTT assay; format: functional; details: H37Ra ATCC 25177, 96 h
How it was run: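 Inoculum from a frozen bacterial pellet diluted into fresh medium to a final 5×10⁵ CFU/mL, dispensed onto compound in quadruplicate wells. DMSO-only wells served as negative control and rifampicin at 250 ng/mL as positive control. Incubated 4 days at 37 °C, then MTT added for a further 12 h. After subtracting media-only blanks, % inhibition = (1 − Σtest/Σcontrol)×100.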

Row | SMILES | Activity (Escherichia coli) | Activity (Bacillus subtilis) | Activity (Candida albicans) | Activity (Staphylococcus aureus) | MIC [1] [µg/mL]
1 | CC(C)/C(=C\C[C@@H](C)[C@H]1CC[C@H]2C3=CC[C@H]4C[C@H](N(C)C)CC[C@]4(C)[C@H]3CC[C@]12C)CCN(C)C | inactive | inactive | Active | inactive | 3.6 (≈ 7.46 µM)
2 | CC(C)/C(=C\C[C@@H](C)[C@H]1CC[C@H]2C3=CC[C@H]4C[C@H](N(C)C)[C@@H](O)C[C@]4(C)[C@H]3CC[C@]12C)CCN(C)C | inactive | inactive | Active | inactive | 15.8 (≈ 31.7 µM)
